For 18 compounds, IC50 results are on record in ChEMBL document CHEMBL1938295, “Synthesis of substituted benzimidazolyl curcumin mimics and their anticancer activity” (Bioorg Med Chem Lett, 2012).

Holding throughout (assay type): functional, cell-based
The subject of one assay is NCI-H460. Put plainly: Cytotoxicity against human H460 cells after 24 to 48 hrs by MTT assay. In outline: (§1)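 Treatment began 24 h after seeding. Compounds were dissolved in DMSO and diluted in DMEM to final 1, 5, 10, 20 and 40 μM, then incubated 24 or 48 h. MTT (0.5 mg/ml) was added for 3 h at 37 °C, formazan dissolved in DMSO, and absorbance read at 595 nm. Each assay was run in triplicate. IC50 came from nonlinear regression of a sigmoid dose-response curve, accepted when R^2 >0.95.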
(Formazan colour is commonly taken as a measure of viable cells.)

A further assay deals with SH-SY5Y. Put plainly: Cytotoxicity against human SH-SY5Y cells after 24 to 48 hrs by MTT assay. The gist of the method:
as §1

Another assay has as its system HepG2. Put plainly: Cytotoxicity against human HepG2 cells after 24 to 48 hrs by MTT assay. In outline: as §1
For the next assay, the system named is MCF7. Put plainly: Cytotoxicity against human MCF7 cells after 24 to 48 hrs by MTT assay.

For the compound `COc1cc(/C=C/C(=O)/C=C/c2nc3ccccc3n2C)ccc1O`, the IC50 (as a rule, the point on the concentration scale where inhibition reaches its midpoint) was found to be 7 µM with NCI-H460, 4.7 µM in the assay on SH-SY5Y, 2.9 µM in the assay on HepG2 and 3.7 µM in the assay on MCF7.
As for `COc1cc(/C=C/C(=O)/C=C/c2nc3cc(C)ccc3n2C)ccc1O`, the IC50 in the assay on NCI-H460 came out at 7.7 µM; in the assay on SH-SY5Y, 4.7 µM; with HepG2, 4.2 µM; in the assay with MCF7, 4.5 µM.
The like results for `COc1cc(/C=C/C(=O)/C=C/c2nc3c(C)cccc3n2C)ccc1O` were, in that order, 3 µM, 1 µM, 1.9 µM and 3.5 µM.
Take `COc1cc(/C=C/C(=O)/C=C/c2nc3c(C)c(C)ccc3n2C)ccc1O`: the IC50 in the assay with NCI-H460 turned out to be 31.9 µM; in the assay on SH-SY5Y it was 19 µM; in the assay on HepG2, 8.5 µM; in the assay with MCF7, 14.1 µM.
With `COc1ccc2c(c1)nc(/C=C/C(=O)/C=C/c1ccc(O)c(OC)c1)n2C`, the IC50 in the assay with NCI-H460 amounted to 12.7 µM; in the assay on SH-SY5Y, 4.8 µM; in the assay on HepG2, 3.8 µM; in the assay on MCF7, 3.9 µM.
Consider `COc1cc(/C=C/C(=O)/C=C/c2nc3cc(Cl)ccc3n2C)ccc1O`, for which the IC50 in the assay with NCI-H460 came to 8.9 µM; in the assay with SH-SY5Y it was 4.7 µM; with HepG2, 4 µM; with MCF7, 4.4 µM.
Turning to `COc1cc(/C=C/C(=O)/C=C/c2nc3cc([N+](=O)[O-])ccc3n2C)ccc1O`, the IC50 came to 6.7 µM in the assay on NCI-H460, 4.6 µM with SH-SY5Y, 3.7 µM in the assay on HepG2 and 3.7 µM in the assay with MCF7.
As for `COc1cc(/C=C/C(=O)/C=C/c2nc3cc(O)ccc3n2C)ccc1O`, the IC50 in the assay on NCI-H460 was determined as 7.6 µM; in the assay with SH-SY5Y, 4.8 µM; in the assay on HepG2, 3.6 µM; in the assay on MCF7, 2.9 µM.
The like results for `COc1ccc(/C=C/C(=O)/C=C/c2nc3ccccc3n2C)cc1O` were, in that order, 6.9 µM, 4.8 µM, 2.9 µM and 3.6 µM.
`COc1ccc(/C=C/C(=O)/C=C/c2nc3cc(C)ccc3n2C)cc1O`: the IC50 in the assay on NCI-H460 was 7.7 µM; with SH-SY5Y, 4.8 µM; in the assay with HepG2, 3.3 µM; in the assay with MCF7, 3.6 µM.
On to `COc1ccc(/C=C/C(=O)/C=C/c2nc3c(C)cccc3n2C)cc1O`, for which the IC50 was 25.4 µM in the assay with NCI-H460, 19.1 µM in the assay on SH-SY5Y, 14.7 µM in the assay on HepG2 and 7.4 µM in the assay with MCF7.
`COc1ccc(/C=C/C(=O)/C=C/c2nc3c(C)c(C)ccc3n2C)cc1O`: the 50% inhibitory concentration (IC50) amounted to 7.3 µM in the assay with NCI-H460, 4.8 µM with SH-SY5Y, 3.9 µM in the assay on HepG2 and 3.5 µM in the assay with MCF7.
Take `COc1ccc2c(c1)nc(/C=C/C(=O)/C=C/c1ccc(OC)c(O)c1)n2C`: the IC50 is 11.7 µM in the assay on NCI-H460, 4.8 µM in the assay with SH-SY5Y, 4.2 µM in the assay on HepG2 and 3.7 µM in the assay with MCF7.
On to `COc1ccc(/C=C/C(=O)/C=C/c2nc3cc(Cl)ccc3n2C)cc1O`, for which the IC50 in the assay with NCI-H460 was found to be 7.3 µM; with SH-SY5Y, 4.8 µM; in the assay with HepG2, 4.1 µM; in the assay with MCF7 it was 3.5 µM.
With `COc1ccc(/C=C/C(=O)/C=C/c2nc3cc([N+](=O)[O-])ccc3n2C)cc1O`, the IC50 stood at 10.5 µM in the assay on NCI-H460, 8.1 µM in the assay on SH-SY5Y, 4.6 µM with HepG2 and 4.8 µM in the assay with MCF7.
Take `COc1ccc(/C=C/C(=O)/C=C/c2nc3cc(O)ccc3n2C)cc1O`: the IC50 in the assay on NCI-H460 was 7.2 µM; in the assay on SH-SY5Y, 4.6 µM; with HepG2, 3.7 µM; with MCF7 it was 1.9 µM.
On to `COc1cc(/C=C/C(=O)CC(=O)/C=C/c2ccc(O)c(OC)c2)ccc1O` [CURCUMIN], for which the IC50 with NCI-H460 turned out to be 51.3 µM; in the assay on SH-SY5Y, 105 µM; with HepG2, 87.5 µM; in the assay with MCF7, 49.8 µM.
Turning to `CC(=O)O[C@H]1C(=O)[C@@]2(C)[C@H]([C@H](OC(=O)c3ccccc3)[C@]3(O)C[C@H](OC(=O)[C@H](O)[C@@H](NC(=O)c4ccccc4)c4ccccc4)C(C)=C1C3(C)C)[C@]1(OC(C)=O)CO[C@@H]1C[C@@H]2O` [PACLITAXEL], the results for the IC50 in the assay on NCI-H460, in the assay on SH-SY5Y and in the assay on HepG2 were 0.008 µM, 0.004 µM and 0.007 µM, respectively.
